Reference: publication PMC6790403 (International Journal of Nanomedicine, 2019)
Marks after values point to notes of the source that are not given here.

Legend:
SKBR-3 cells [1] = experiment: Cytotoxicity by MTT assay; type: cell-based; conditions: Homo sapiens, SK-BR-3
How it was run: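 SKBR-3 cells were grown in McCoy's 5A with 10% FBS, penicillin and streptomycin at 37°C under 5% CO2. Test compound was applied over a dose range in a time-dependent MTT assay. Growth inhibition was expressed as a percentage relative to controls, and IC50 was derived from the dose response.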

SKBR-3 cells [2] = experiment: Apoptosis study by annexin V FITC; type: cell-based, human; conditions: SKBR3 cells, 24 hrs, at respective IC50
How it was run: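 SKBR-3 cells seeded at 1×10^5 cells per well in McCoy's medium at 37°C and exposed to test compound for 24 hrs. Cells were then trypsinized, pelleted at 3000 rpm for 3 mins and PBS-washed. They were stained with FITC-annexin V plus propidium iodide, and the apoptotic fraction was quantified by flow cytometry.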

SKBR-3 cells [3] = experiment: Cell cycle distribution analysis; type: cell-based, human; conditions: 24 hrs, at respective IC50
How it was run: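 After 24 hrs of exposure to test compound (SKBR-3 seeded at 1×10^5 cells per well), cells were collected and washed thrice in sterile PBS pH 7.4. They were fixed in chilled 70% ethanol and stained with propidium iodide (20 µg/mL) for 30 mins. DNA content was acquired over 15,000 events per sample, and phase distribution was compared with untreated control.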

MCF-7 cells = experiment: Cell cycle distribution analysis; type: cell-based, human; conditions: 24 hrs, at respective IC50
Pharmacokinetic study = type: in vivo, BALB/c mice
Cardiac toxicity study = type: in vivo, female BALB/c mice; conditions: BALB/c mice
How it was run: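 Female BALB/c mice (~25 g, n=3 per group) received three consecutive IV injections totalling […] DOX, given as free drug or drug-equivalent nanoparticles. Controls were untreated/saline and blank nanoparticles. Weight was recorded every 48 hrs, and […] was taken under light anaesthesia 14 days after the last dose. Hearts were then excised and weighed, and SOD was kit-assayed in heart homogenate (ice-cold PBS, 10 mL/g).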

SKBR-3 tumor = experiment: In vivo therapeutic study on tumor-bearing xenograft mice; design: species or system athymic nude mice; conditions: for average tumor volume: three IV doses of DOX 3 mg/kg on alternate days
How it was run: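 Athymic nude mice (CAnN.Cg-Foxn, 6 weeks, ~20 g) were inoculated subcutaneously in the left rear flank with 1×10^7 SKBR-3 cells in 200 μL medium. At 100–150 mm3, groups of three received IV saline or test compound, three doses of DOX 3 mg/kg equivalent on alternate days. Tumours were caliper-measured, body weight was monitored, and excised tumours were weighed after sacrifice (mean ± SD, n=3).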

[4] = BALB/c, mouse, plasma, iv, 10 mg/kg
[5] = plasma DOX, IV bolus, 10 mg/kg DOX or equivalent, BALB/c mice

With `COc1cccc2c1C(=O)c1c(O)c3c(c(O)c1C2=O)C[C@@](O)(C(=O)CO)C[C@@H]3O[C@H]1C[C@H](N)[C@H](O)[C@H](C)O1` [DOX, (7S, 9S)-7-[(2R, 4S, 5S, 6S)-4-amino-5-hydroxy-6-methyloxan-2-yl]oxy-6,9,11-trihydroxy-9-(2-hydroxyacetyl)-4-methoxy-8,10-dihydro-7H-tetracene-5,12-dione] the IC50 (SKBR-3 cells [1]) was 14.1 µM, the extent of apoptosis (SKBR-3 cells [2]) was 19.6% and the “cell-arrest in S-phase” value (SKBR-3 cells [3]) was 22%. For the same compound, the “cell-arrest in S-phase” value (MCF-7 cells) was 8%, the AUC(0-inf) (Pharmacokinetic study; [4]) was 2930 ± 205 ng·h/mL and the AUC(0-t) (Pharmacokinetic study; [4]) was 2880 ± 199 ng·h/mL. The Cmax (Pharmacokinetic study; [4]) was 911 ± 50.5 ng/mL, the MRT inf (Pharmacokinetic study; [4]) was 18.2 ± 0.86 h and the MRT last (Pharmacokinetic study; [4]) was 16.2 ± 0.99 h. For the same compound, the Tmax (Pharmacokinetic study; [4]) was 0.25 ± 0.021 h, the Vd (Pharmacokinetic study; [4]) was 61.9 ± 4.8 L/kg and the clearance (Pharmacokinetic study; [4]) was 56.7 mL/min/kg. For the same compound, the half-life (Pharmacokinetic study; [4]) was 17.9 ± 2.1 h, the AUMCinf (Pharmacokinetic study; [5]) was 53,296.5±2600 hrs.hrs.ng/mL and the AUMClast (Pharmacokinetic study; [5]) was 46,707.8±2202.6 hrs.hrs.ng/mL. The Heart weight (Cardiac toxicity study; 2 weeks after final dosing) was 0.1420 ± 0.025 g, the LV fractional shortening (Cardiac toxicity study; 14 days after last dose) was “significant decrease” and the “histopathology of heart sections” value (Cardiac toxicity study; hematoxylin and eosin staining) was “Remarkable changes in degradation in cardiac muscle with vacuolization and edema of the cells”. The “% SOD” value (Cardiac toxicity study; heart homogenate, 2 weeks after final dosing) was 34.02±4.5^a,b %, the “Average tumor weights of the excised tumors” value (SKBR-3 tumor; at the terminal experiment, SKBR-3 tumor, three IV doses of DOX 3 mg/kg) was 0.424 ± 0.06 g and the average tumor volume (SKBR-3 tumor; day 15, SKBR-3 tumor) was 500 mm^3. It also gave an average tumor volume (SKBR-3 tumor; day 25, SKBR-3 tumor) of 1790 mm^3.
